Results as given in ChEMBL document CHEMBL5058577, “EUbOPEN Chemogenomics Library 2 (Multiplex)” (2022).

Test system: Fibroblast
Experiment: Multiplex assay against human fibroblast
Assay type: toxicity, cell-based
Method in brief: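 Hoechst33342, BioTracker Green Microtubule Cytoskeleton Dye, MitoTracker Red and Annexin V Alexa Fluor 680 were added to live cells at seeding, and imaging on a CQ1 microscope at 37°C and 5% CO2 followed compound addition. Gating by CellPathfinder machine learning separated cells into Hoechst high-intensity objects or normal cells, then normal cells into healthy, pyknosed or fragmented nuclei, then pyknosed cells into mitotic or apoptotic. Per cents of healthy-nucleus cells are reported for the tubulin, mitochondrial-mass and membrane-permeability phenotypes.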

[1] = 12 h, 1 µM, compound concentration 1 uM, replicate 1
[2] = 12 h, 1 µM, compound concentration 1 uM, replicate 2
[3] = 12 h, 10 µM, compound concentration 10 uM, replicate 1
[4] = 12 h, 10 µM, compound concentration 10 uM, replicate 2
[5] = 24 h, 1 µM, compound concentration 1 uM, replicate 1
[6] = 24 h, 1 µM, compound concentration 1 uM, replicate 2
[7] = 24 h, 10 µM, compound concentration 10 uM, replicate 1
[8] = 24 h, 10 µM, compound concentration 10 uM, replicate 2
[9] = 48 h, 1 µM, compound concentration 1 uM, replicate 1
[10] = 48 h, 1 µM, compound concentration 1 uM, replicate 2
[11] = 48 h, 10 µM, compound concentration 10 uM, replicate 1
[12] = 48 h, 10 µM, compound concentration 10 uM, replicate 2

COc1c(C)cc(NC(=O)c2nn(Cc3ccc(F)cc3)c3c2CN(C(=O)c2ccc[nH]2)C[C@]3(C)C(N)=O)cc1C
Population Apoptotic (%) [1]: 42%
Population Fragmented Nuclei (%) [1]: 21%
Population Healthy Nuclei (%) [1]: 58%
Population Hoechst High Intensity Objects (%) [1]: 2%
Population Membrane Permeable-Phenotype (%) [1]: 1%
Population Mitochondria Different-Phenotype (%) [1]: 18%
Population Mitotic Cells (%) [1]: 57%
Population Normal (%) [1]: 97%
Population Pyknosed Nuclei (%) [1]: 20%
Population Tubulin-Different-Phenotype (%) [1]: 64%
Total Cell Count [1]: 95
Population Apoptotic (%) [2]: 46%
Population Fragmented Nuclei (%) [2]: 16%
Population Healthy Nuclei (%) [2]: 51%
Population Hoechst High Intensity Objects (%) [2]: 3%
Population Membrane Permeable-Phenotype (%) [2]: 6%
Population Mitochondria Different-Phenotype (%) [2]: 11%
Population Mitotic Cells (%) [2]: 53%
Population Normal (%) [2]: 96%
Population Pyknosed Nuclei (%) [2]: 31%
Population Tubulin-Different-Phenotype (%) [2]: 72%
Total Cell Count [2]: 86
Population Apoptotic (%) [3]: 47%
Population Fragmented Nuclei (%) [3]: 12%
Population Healthy Nuclei (%) [3]: 58%
Population Hoechst High Intensity Objects (%) [3]: 1%
Population Membrane Permeable-Phenotype (%) [3]: 0%
Population Mitochondria Different-Phenotype (%) [3]: 25%
Population Mitotic Cells (%) [3]: 52%
Population Normal (%) [3]: 98%
Population Pyknosed Nuclei (%) [3]: 29%
Population Tubulin-Different-Phenotype (%) [3]: 90%
Total Cell Count [3]: 166
Population Apoptotic (%) [4]: 52%
Population Fragmented Nuclei (%) [4]: 29%
Population Healthy Nuclei (%) [4]: 38%
Population Hoechst High Intensity Objects (%) [4]: 2%
Population Membrane Permeable-Phenotype (%) [4]: 6%
Population Mitochondria Different-Phenotype (%) [4]: 30%
Population Mitotic Cells (%) [4]: 47%
Population Normal (%) [4]: 97%
Population Pyknosed Nuclei (%) [4]: 32%
Total Cell Count [4]: 115
Population Apoptotic (%) [5]: 66%
Population Fragmented Nuclei (%) [5]: 25%
Population Healthy Nuclei (%) [5]: 61%
Population Hoechst High Intensity Objects (%) [5]: 3%
Population Membrane Permeable-Phenotype (%) [5]: 1%
Population Mitochondria Different-Phenotype (%) [5]: 17%
Population Mitotic Cells (%) [5]: 33%
Population Normal (%) [5]: 96%
Population Pyknosed Nuclei (%) [5]: 12%
Population Tubulin-Different-Phenotype (%) [5]: 45%
Total Cell Count [5]: 96
Population Apoptotic (%) [6]: 48%
Population Fragmented Nuclei (%) [6]: 31%
Population Healthy Nuclei (%) [6]: 38%
Population Hoechst High Intensity Objects (%) [6]: 6%
Population Membrane Permeable-Phenotype (%) [6]: 8%
Population Mitotic Cells (%) [6]: 51%
Population Normal (%) [6]: 93%
Population Pyknosed Nuclei (%) [6]: 30%
Population Tubulin-Different-Phenotype (%) [6]: 67%
Total Cell Count [6]: 95
Population Apoptotic (%) [7]: 65%
Population Fragmented Nuclei (%) [7]: 14%
Population Healthy Nuclei (%) [7]: 64%
Population Hoechst High Intensity Objects (%) [7]: 3%
Population Membrane Permeable-Phenotype (%) [7]: 0%
Population Mitochondria Different-Phenotype (%) [7]: 47%
Population Mitotic Cells (%) [7]: 34%
Population Normal (%) [7]: 96%
Population Pyknosed Nuclei (%) [7]: 20%
Population Tubulin-Different-Phenotype (%) [7]: 90%
Total Cell Count [7]: 159
Population Apoptotic (%) [8]: 43%
Population Fragmented Nuclei (%) [8]: 30%
Population Healthy Nuclei (%) [8]: 47%
Population Hoechst High Intensity Objects (%) [8]: 4%
Population Membrane Permeable-Phenotype (%) [8]: 8%
Population Mitochondria Different-Phenotype (%) [8]: 26%
Population Mitotic Cells (%) [8]: 56%
Population Normal (%) [8]: 95%
Population Pyknosed Nuclei (%) [8]: 21%
Population Tubulin-Different-Phenotype (%) [8]: 82%
Total Cell Count [8]: 110
Population Apoptotic (%) [9]: 87%
Population Fragmented Nuclei (%) [9]: 29%
Population Healthy Nuclei (%) [9]: 61%
Population Hoechst High Intensity Objects (%) [9]: 7%
Population Membrane Permeable-Phenotype (%) [9]: 0%
Population Mitochondria Different-Phenotype (%) [9]: 10%
Population Mitotic Cells (%) [9]: 12%
Population Normal (%) [9]: 92%
Population Pyknosed Nuclei (%) [9]: 8%
Population Tubulin-Different-Phenotype (%) [9]: 45%
Total Cell Count [9]: 99
Population Apoptotic (%) [10]: 70%
Population Fragmented Nuclei (%) [10]: 34%
Population Healthy Nuclei (%) [10]: 45%
Population Hoechst High Intensity Objects (%) [10]: 5%
Population Membrane Permeable-Phenotype (%) [10]: 10%
Population Mitotic Cells (%) [10]: 29%
Population Normal (%) [10]: 94%
Population Pyknosed Nuclei (%) [10]: 19%
Population Tubulin-Different-Phenotype (%) [10]: 69%
Total Cell Count [10]: 91
Population Apoptotic (%) [11]: 60%
Population Fragmented Nuclei (%) [11]: 22%
Population Healthy Nuclei (%) [11]: 60%
Population Hoechst High Intensity Objects (%) [11]: 4%
Population Membrane Permeable-Phenotype (%) [11]: 0%
Population Mitochondria Different-Phenotype (%) [11]: 54%
Population Mitotic Cells (%) [11]: 39%
Population Normal (%) [11]: 95%
Population Pyknosed Nuclei (%) [11]: 17%
Population Tubulin-Different-Phenotype (%) [11]: 92%
Total Cell Count [11]: 166
Population Apoptotic (%) [12]: 77%
Population Fragmented Nuclei (%) [12]: 41%
Population Healthy Nuclei (%) [12]: 51%
Population Hoechst High Intensity Objects (%) [12]: 2%
Population Membrane Permeable-Phenotype (%) [12]: 3%
Population Mitochondria Different-Phenotype (%) [12]: 16%
Population Mitotic Cells (%) [12]: 22%
Population Normal (%) [12]: 97%
Population Pyknosed Nuclei (%) [12]: 7%
Population Tubulin-Different-Phenotype (%) [12]: 75%
Total Cell Count [12]: 122

CSc1ccccc1N1CCN(CCCCCC(=O)NC2CCCc3ccccc32)CC1.Cl (configuration not stated)
Population Apoptotic (%) [1]: 37%
Population Fragmented Nuclei (%) [1]: 26%
Population Healthy Nuclei (%) [1]: 49%
Population Hoechst High Intensity Objects (%) [1]: 6%
Population Membrane Permeable-Phenotype (%) [1]: 1%
Population Mitochondria Different-Phenotype (%) [1]: 15%
Population Mitotic Cells (%) [1]: 62%
Population Normal (%) [1]: 93%
Population Pyknosed Nuclei (%) [1]: 24%
Population Tubulin-Different-Phenotype (%) [1]: 65%
Total Cell Count [1]: 126
Population Apoptotic (%) [2]: 50%
Population Fragmented Nuclei (%) [2]: 32%
Population Healthy Nuclei (%) [2]: 41%
Population Hoechst High Intensity Objects (%) [2]: 2%
Population Membrane Permeable-Phenotype (%) [2]: 9%
Population Mitochondria Different-Phenotype (%) [2]: 7%
Population Mitotic Cells (%) [2]: 50%
Population Normal (%) [2]: 97%
Population Pyknosed Nuclei (%) [2]: 25%
Population Tubulin-Different-Phenotype (%) [2]: 74%
Total Cell Count [2]: 135
Population Apoptotic (%) [3]: 58%
Population Fragmented Nuclei (%) [3]: 25%
Population Healthy Nuclei (%) [3]: 57%
Population Hoechst High Intensity Objects (%) [3]: 5%
Population Membrane Permeable-Phenotype (%) [3]: 0%
Population Mitochondria Different-Phenotype (%) [3]: 78%
Population Mitotic Cells (%) [3]: 41%
Population Normal (%) [3]: 94%
Population Pyknosed Nuclei (%) [3]: 17%
Population Tubulin-Different-Phenotype (%) [3]: 95%
Total Cell Count [3]: 220
Population Apoptotic (%) [4]: 66%
Population Fragmented Nuclei (%) [4]: 34%
Population Healthy Nuclei (%) [4]: 50%
Population Mitochondria Different-Phenotype (%) [4]: 36%
Population Mitotic Cells (%) [4]: 33%
Population Pyknosed Nuclei (%) [4]: 14%
Population Tubulin-Different-Phenotype (%) [4]: 92%
Total Cell Count [4]: 242
Population Apoptotic (%) [5]: 52%
Population Fragmented Nuclei (%) [5]: 29%
Population Healthy Nuclei (%) [5]: 52%
Population Hoechst High Intensity Objects (%) [5]: 6%
Population Membrane Permeable-Phenotype (%) [5]: 0%
Population Mitochondria Different-Phenotype (%) [5]: 21%
Population Mitotic Cells (%) [5]: 47%
Population Normal (%) [5]: 93%
Population Pyknosed Nuclei (%) [5]: 18%
Population Tubulin-Different-Phenotype (%) [5]: 40%
Total Cell Count [5]: 133
Population Apoptotic (%) [6]: 37%
Population Fragmented Nuclei (%) [6]: 33%
Population Healthy Nuclei (%) [6]: 43%
Population Hoechst High Intensity Objects (%) [6]: 3%
Population Membrane Permeable-Phenotype (%) [6]: 3%
Population Mitochondria Different-Phenotype (%) [6]: 11%
Population Mitotic Cells (%) [6]: 62%
Population Normal (%) [6]: 96%
Population Pyknosed Nuclei (%) [6]: 23%
Population Tubulin-Different-Phenotype (%) [6]: 64%
Total Cell Count [6]: 130
Population Apoptotic (%) [7]: 90%
Population Fragmented Nuclei (%) [7]: 22%
Population Healthy Nuclei (%) [7]: 66%
Population Hoechst High Intensity Objects (%) [7]: 7%
Population Membrane Permeable-Phenotype (%) [7]: 0%
Population Mitochondria Different-Phenotype (%) [7]: 81%
Population Mitotic Cells (%) [7]: 9%
Population Normal (%) [7]: 92%
Population Pyknosed Nuclei (%) [7]: 11%
Population Tubulin-Different-Phenotype (%) [7]: 98%
Total Cell Count [7]: 211
Population Apoptotic (%) [8]: 66%
Population Fragmented Nuclei (%) [8]: 33%
Population Healthy Nuclei (%) [8]: 56%
Population Hoechst High Intensity Objects (%) [8]: 3%
Population Mitochondria Different-Phenotype (%) [8]: 51%
Population Mitotic Cells (%) [8]: 33%
Population Normal (%) [8]: 96%
Population Pyknosed Nuclei (%) [8]: 9%
Population Tubulin-Different-Phenotype (%) [8]: 90%
Total Cell Count [8]: 258
Population Apoptotic (%) [9]: 61%
Population Fragmented Nuclei (%) [9]: 26%
Population Healthy Nuclei (%) [9]: 56%
Population Hoechst High Intensity Objects (%) [9]: 6%
Population Membrane Permeable-Phenotype (%) [9]: 2%
Population Mitochondria Different-Phenotype (%) [9]: 17%
Population Mitotic Cells (%) [9]: 38%
Population Normal (%) [9]: 93%
Population Pyknosed Nuclei (%) [9]: 17%
Population Tubulin-Different-Phenotype (%) [9]: 69%
Total Cell Count [9]: 132
Population Apoptotic (%) [10]: 44%
Population Fragmented Nuclei (%) [10]: 33%
Population Healthy Nuclei (%) [10]: 45%
Population Hoechst High Intensity Objects (%) [10]: 1%
Population Membrane Permeable-Phenotype (%) [10]: 0%
Population Mitochondria Different-Phenotype (%) [10]: 12%
Population Mitotic Cells (%) [10]: 56%
Population Normal (%) [10]: 98%
Population Pyknosed Nuclei (%) [10]: 20%
Population Tubulin-Different-Phenotype (%) [10]: 64%
Total Cell Count [10]: 124
Population Apoptotic (%) [11]: 91%
Population Fragmented Nuclei (%) [11]: 25%
Population Healthy Nuclei (%) [11]: 61%
Population Hoechst High Intensity Objects (%) [11]: 8%
Population Membrane Permeable-Phenotype (%) [11]: 0%
Population Mitochondria Different-Phenotype (%) [11]: 82%
Population Mitotic Cells (%) [11]: 8%
Population Normal (%) [11]: 91%
Population Pyknosed Nuclei (%) [11]: 12%
Population Tubulin-Different-Phenotype (%) [11]: 97%
Total Cell Count [11]: 195
Population Apoptotic (%) [12]: 68%
Population Fragmented Nuclei (%) [12]: 38%
Population Healthy Nuclei (%) [12]: 53%
Population Hoechst High Intensity Objects (%) [12]: 4%
Population Membrane Permeable-Phenotype (%) [12]: 2%
Population Mitochondria Different-Phenotype (%) [12]: 33%
Population Mitotic Cells (%) [12]: 31%
Population Normal (%) [12]: 95%
Population Pyknosed Nuclei (%) [12]: 8%
Population Tubulin-Different-Phenotype (%) [12]: 83%
Total Cell Count [12]: 281
